This passage reports Activity results from ChEMBL document CHEMBL1147923, “Synthesis, docking studies and anti-inflammatory activity of 4,5,6,7-tetrahydro-2H-indazole derivatives” (Bioorg Med Chem, 2007).

The source made the active and inactive calls.

Series [1] relates to Rattus norvegicus. The series is described as follows: Antiinflammatory activity against Freund's adjuvant-induced arthritis in Wistar rat assessed as reduction in paw height at 100 mg/kg, po. It counts as functional, organism-based. More on the design: dose 100 mg/kg. In a few lines:
(§1)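 Arthritis induced by Freund's adjuvant injected into right paw; after 3 days paw height, paw width and joint width re-measured (day 0) and rats randomised. Dosed once daily for 3 further days (days 1–3), orally at 10 ml/kg or ip at 2 ml/kg, in vehicle 10% DMSO/10% Tween 80/80% water. Measurements taken at baseline, day 0 and days 1–4, compared with vehicle group.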

In series [2] the test system is Rattus norvegicus. The series is described as follows: Antiinflammatory activity against Freund's adjuvant-induced arthritis in Wistar rat assessed as reduction in paw height at 100 mg/kg, ip. Format: functional, organism-based. Also noted: dose 100 mg/kg. In outline: as §1
Series [3] relates to Rattus norvegicus. The series is described as follows: Antiinflammatory activity against Freund's adjuvant-induced arthritis in Wistar rat assessed as reduction in paw width at 100 mg/kg, po. It counts as functional, organism-based. Also noted: dose 100 mg/kg. In outline: as §1
Series [4] relates to Rattus norvegicus. The series is described as follows: Antiinflammatory activity against Freund's adjuvant-induced arthritis in Wistar rat assessed as reduction in paw width at 100 mg/kg, ip. Format: functional, organism-based. Also noted: dose 100 mg/kg. In outline:
as §1

In series [5] the test system is Rattus norvegicus. The series is described as follows: Antiinflammatory activity against Freund's adjuvant-induced arthritis in Wistar rat assessed as reduction in joint size at 100 mg/kg, po. It counts as functional, organism-based. Also noted: dose 100 mg/kg. In outline:
as §1

In series [6] the test system is Rattus norvegicus. The series is described as follows: Antiinflammatory activity against Freund's adjuvant-induced arthritis in Wistar rat assessed as reduction in joint size at 100 mg/kg, ip. It counts as functional, organism-based. Also noted: dose 100 mg/kg. In outline:
as §1

Series [7] has as its system Rattus norvegicus. The series is described as follows: Antiinflammatory activity against carrageenan-induced Wistar rat paw oedema at 10 mg/kg, po. It counts as functional, organism-based. Also noted: dose 10 mg/kg. In a few lines:
(§2)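 Overnight-fasted rats dosed orally (10, 50, 100 mg/kg/10 ml) or with vehicle before carrageenan injection into the footpad. Equal volume of saline injected into left hindpaw. Rats killed 4 h later and hind paws cut and weighed. Oedema taken as right minus left paw weight; means ± SEM versus vehicle.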
(In general: Carrageenan injected into the paw causes an acute inflammation.)

The test system of series [8] is Rattus norvegicus. The series is described as follows: Antiinflammatory activity against carrageenan-induced Wistar rat paw oedema at 50 mg/kg, po. Format: functional, organism-based. More on the design: dose 50 mg/kg. In outline: as §2
For series [9], the system named is Rattus norvegicus. The series is described as follows: Antiinflammatory activity against carrageenan-induced Wistar rat paw oedema at 100 mg/kg, po. Format: functional, organism-based. Also noted: dose 100 mg/kg. In outline: as §2
The subject of series [10] is Rattus norvegicus. The series is described as follows: Toxicity in arthritic Wistar rat assessed as gastric ulcerogenic response at 100 mg/kg, po. It counts as organism-based, Stomach. Also noted: dose 100 mg/kg, route oral. The conditions noted are these: in vivo. In outline:
(§3)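 Arthritis induced as for adjuvant model. Two days later rats fasted overnight, then dosed orally (10 ml/kg) or with vehicle; indomethacin 10 mg/kg po as positive control. Rats killed 4 h later, stomachs opened along greater curvature. Ulcer index taken as summed lesion length (mm) in gastric mucosa.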

The subject of series [11] is Rattus norvegicus. The series is described as follows: Antinociceptive activity in Wistar rat assessed as increase in latency time at 50 mg/kg, ip. It counts as functional, organism-based. Also noted: dose 50 mg/kg. In outline:
(§4)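 Freund's adjuvant-arthritic rats given ip dosing (10 ml/kg) or vehicle once daily for 4 days. Hot-plate test the day after the last injection at 55 ± 0.5 °C, set for 15–18 s control latency. Latency to hind-paw licking or jump recorded, 60 s cut-off. Each rat tested twice, 30 min apart. Normal rats included as controls.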

The test system of series [12] is Rattus norvegicus. The series is described as follows: Antinociceptive activity in Wistar rat assessed as increase in latency time at 100 mg/kg, ip. It counts as functional, organism-based. More on the design: dose 100 mg/kg. In outline:
as §4

Series [13] concerns Rattus norvegicus. The series is described as follows: Antiinflammatory activity against Freund's adjuvant-induced arthritis in Wistar rat assessed as reduction in paw height at 10 mg/kg, po. It counts as functional, organism-based. Also noted: dose 10 mg/kg. In outline: as §1
For series [14], the system named is Rattus norvegicus. The series is described as follows: Antiinflammatory activity against Freund's adjuvant-induced arthritis in Wistar rat assessed as reduction in paw height at 50 mg/kg, po. Format: functional, organism-based. More on the design: dose 50 mg/kg. In a few lines:
as §1

For series [15], the system named is Rattus norvegicus. The series is described as follows: Antiinflammatory activity against Freund's adjuvant-induced arthritis in Wistar rat assessed as reduction in paw width at 10 mg/kg, po. It counts as functional, organism-based. Also noted: dose 10 mg/kg. In outline: as §1
The subject of series [16] is Rattus norvegicus. The series is described as follows: Antiinflammatory activity against Freund's adjuvant-induced arthritis in Wistar rat assessed as reduction in paw width at 50 mg/kg, po. Format: functional, organism-based. More on the design: dose 50 mg/kg. In a few lines: as §1
Series [17] has as its system Rattus norvegicus. The series is described as follows: Antiinflammatory activity against Freund's adjuvant-induced arthritis in Wistar rat assessed as reduction in joint width at 10 mg/kg, po. More on the design: dose 10 mg/kg. Format: functional, organism-based. In outline: as §1
Series [18] deals with Rattus norvegicus. The series is described as follows: Antiinflammatory activity against Freund's adjuvant-induced arthritis in Wistar rat assessed as reduction in joint width at 50 mg/kg, po. It counts as functional, organism-based. Also noted: dose 50 mg/kg. In a few lines: as §1
Series [19] deals with Rattus norvegicus. The series is described as follows: Antiinflammatory activity in Wistar rat assessed as reduction of carrageenan-induced paw oedema. Format: functional, organism-based. In a few lines: as §2
Series [20] concerns Rattus norvegicus. The series is described as follows: Toxicity in arthritic Wistar rat assessed as gastric ulcerogenic response at 10 mg/kg, po. Format: organism-based, Stomach. More on the design: dose 10 mg/kg, route oral. As to conditions: in vivo. In a few lines:
as §3

For the compound `FC(F)(F)c1ccnc(-n2nc3c(c2-c2ccccc2)CCCC3)n1`, the result in the series with Rattus norvegicus [1], in the series on Rattus norvegicus [2] and in the series with Rattus norvegicus [4] was Active. Also, the outcome in the series with Rattus norvegicus [3], with Rattus norvegicus [5], in the series with Rattus norvegicus [6], with Rattus norvegicus [7], with Rattus norvegicus [8] and in the series with Rattus norvegicus [9] was inactive. In addition, the Activity entry in the series on Rattus norvegicus [10] is on record as “Non-toxic”.

For `FC(F)(F)c1ccc(-n2nc3c(c2-c2ccccc2)CCCC3)cc1`, the outcome in the series with Rattus norvegicus [1], in the series on Rattus norvegicus [3], with Rattus norvegicus [5], in the series with Rattus norvegicus [13], with Rattus norvegicus [14] and with Rattus norvegicus [15] was inactive. In addition, the result with Rattus norvegicus [16], with Rattus norvegicus [17] and in the series on Rattus norvegicus [18] was inactive. Also, the result with Rattus norvegicus [2], with Rattus norvegicus [4], with Rattus norvegicus [6], in the series with Rattus norvegicus [11] and in the series with Rattus norvegicus [12] was Active. Further, the Activity result is “Non-toxic” in the series on Rattus norvegicus [10] and “Dose-dependent effect” in the series with Rattus norvegicus [19].

Take `COc1ccc2c(c1)c(CC(=O)O)c(C)n2C(=O)c1ccc(Cl)cc1` [INDOMETHACIN]: the Activity result with Rattus norvegicus [20] is “Toxic”.
